ChEMBL document CHEMBL5058577, “EUbOPEN Chemogenomics Library 2 (Multiplex)” (2022)

Test system: Fibroblast
Assay: Multiplex assay against human fibroblast
Format: toxicity, cell-based
Procedure, shortened: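 Phenotypes for tubulin, mitochondrial mass and membrane permeability are expressed as per cents of healthy-nucleus cells. Cells were stained live at seeding with Hoechst33342, BioTracker Green Microtubule Cytoskeleton Dye, MitoTracker Red and Annexin V Alexa Fluor 680, then imaged after compound addition on a CQ1 microscope at 37°C and 5% CO2. Machine-learning gating in CellPathfinder separated Hoechst high-intensity objects from normal cells, divided normal cells by nuclear state (healthy, pyknosed, fragmented) and divided pyknosed cells into mitotic or apoptotic.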

[1] = 12 h, 1 µM, compound concentration 1 uM, replicate 1
[2] = 12 h, 1 µM, compound concentration 1 uM, replicate 2
[3] = 12 h, 10 µM, compound concentration 10 uM, replicate 1
[4] = 12 h, 10 µM, compound concentration 10 uM, replicate 2
[5] = 24 h, 1 µM, compound concentration 1 uM, replicate 1
[6] = 24 h, 1 µM, compound concentration 1 uM, replicate 2
[7] = 24 h, 10 µM, compound concentration 10 uM, replicate 1
[8] = 24 h, 10 µM, compound concentration 10 uM, replicate 2
[9] = 48 h, 1 µM, compound concentration 1 uM, replicate 1
[10] = 48 h, 1 µM, compound concentration 1 uM, replicate 2
[11] = 48 h, 10 µM, compound concentration 10 uM, replicate 1
[12] = 48 h, 10 µM, compound concentration 10 uM, replicate 2

Structure (SMILES): CSCC[C@H](NC=O)C(=O)N[C@@H](CC(C)C)C(=O)N[C@@H](Cc1ccccc1)C(=O)O
- Population Fragmented Nuclei (%) [1]: 18%
- Population Healthy Nuclei (%) [1]: 69%
- Population Mitochondria Different-Phenotype (%) [1]: 3%
- Population Tubulin-Different-Phenotype (%) [1]: 26%
- Total Cell Count [1]: 182
- Population Fragmented Nuclei (%) [2]: 29%
- Population Healthy Nuclei (%) [2]: 51%
- Population Mitochondria Different-Phenotype (%) [2]: 4%
- Population Tubulin-Different-Phenotype (%) [2]: 39%
- Total Cell Count [2]: 175
- Population Mitochondria Different-Phenotype (%) [3]: 5%
- Population Tubulin-Different-Phenotype (%) [3]: 24%
- Total Cell Count [3]: 112
- Population Fragmented Nuclei (%) [4]: 27%
- Population Healthy Nuclei (%) [4]: 39%
- Population Hoechst High Intensity Objects (%) [4]: 38%
- Population Membrane Permeable-Phenotype (%) [4]: 9%
- Population Mitochondria Different-Phenotype (%) [4]: 3%
- Population Normal (%) [4]: 61%
- Population Tubulin-Different-Phenotype (%) [4]: 35%
- Total Cell Count [4]: 315
- Population Healthy Nuclei (%) [5]: 73%
- Population Mitochondria Different-Phenotype (%) [5]: 4%
- Population Tubulin-Different-Phenotype (%) [5]: 18%
- Total Cell Count [5]: 173
- Population Fragmented Nuclei (%) [6]: 35%
- Population Healthy Nuclei (%) [6]: 46%
- Population Hoechst High Intensity Objects (%) [6]: 7%
- Population Mitochondria Different-Phenotype (%) [6]: 9%
- Population Normal (%) [6]: 92%
- Population Tubulin-Different-Phenotype (%) [6]: 43%
- Total Cell Count [6]: 179
- Population Fragmented Nuclei (%) [7]: 19%
- Population Membrane Permeable-Phenotype (%) [7]: 3%
- Population Mitochondria Different-Phenotype (%) [7]: 7%
- Population Tubulin-Different-Phenotype (%) [7]: 25%
- Total Cell Count [7]: 107
- Population Healthy Nuclei (%) [8]: 38%
- Population Hoechst High Intensity Objects (%) [8]: 32%
- Population Mitochondria Different-Phenotype (%) [8]: 10%
- Population Normal (%) [8]: 67%
- Population Tubulin-Different-Phenotype (%) [8]: 47%
- Total Cell Count [8]: 230
- Population Fragmented Nuclei (%) [9]: 16%
- Population Healthy Nuclei (%) [9]: 69%
- Population Mitochondria Different-Phenotype (%) [9]: 1%
- Population Tubulin-Different-Phenotype (%) [9]: 21%
- Total Cell Count [9]: 184
- Population Fragmented Nuclei (%) [10]: 36%
- Population Healthy Nuclei (%) [10]: 47%
- Population Mitochondria Different-Phenotype (%) [10]: 8%
- Population Tubulin-Different-Phenotype (%) [10]: 54%
- Total Cell Count [10]: 174
- Population Fragmented Nuclei (%) [11]: 18%
- Population Mitochondria Different-Phenotype (%) [11]: 4%
- Population Tubulin-Different-Phenotype (%) [11]: 24%
- Total Cell Count [11]: 110
- Population Healthy Nuclei (%) [12]: 44%
- Population Hoechst High Intensity Objects (%) [12]: 29%
- Population Membrane Permeable-Phenotype (%) [12]: 4%
- Population Mitochondria Different-Phenotype (%) [12]: 1%
- Population Normal (%) [12]: 70%
- Population Tubulin-Different-Phenotype (%) [12]: 47%
- Total Cell Count [12]: 231

Structure (SMILES): CCCn1c(=O)c2[nH]c(C3CCCC3)nc2n(CCC)c1=O [1,3-DIPROPYL-8-CYCLOPENTYLXANTHINE [DPCPX]]
- Population Apoptotic (%) [1]: 38%
- Population Fragmented Nuclei (%) [1]: 10%
- Population Healthy Nuclei (%) [1]: 73%
- Population Hoechst High Intensity Objects (%) [1]: 3%
- Population Membrane Permeable-Phenotype (%) [1]: 0%
- Population Mitochondria Different-Phenotype (%) [1]: 1%
- Population Mitotic Cells (%) [1]: 61%
- Population Normal (%) [1]: 96%
- Population Pyknosed Nuclei (%) [1]: 15%
- Population Tubulin-Different-Phenotype (%) [1]: 29%
- Total Cell Count [1]: 175
- Population Apoptotic (%) [2]: 30%
- Population Fragmented Nuclei (%) [2]: 25%
- Population Healthy Nuclei (%) [2]: 46%
- Population Membrane Permeable-Phenotype (%) [2]: 1%
- Population Mitochondria Different-Phenotype (%) [2]: 10%
- Population Mitotic Cells (%) [2]: 69%
- Population Pyknosed Nuclei (%) [2]: 28%
- Population Tubulin-Different-Phenotype (%) [2]: 50%
- Total Cell Count [2]: 156
- Population Apoptotic (%) [3]: 58%
- Population Fragmented Nuclei (%) [3]: 18%
- Population Healthy Nuclei (%) [3]: 65%
- Population Hoechst High Intensity Objects (%) [3]: 3%
- Population Membrane Permeable-Phenotype (%) [3]: 0%
- Population Mitochondria Different-Phenotype (%) [3]: 10%
- Population Mitotic Cells (%) [3]: 41%
- Population Normal (%) [3]: 96%
- Population Pyknosed Nuclei (%) [3]: 17%
- Population Tubulin-Different-Phenotype (%) [3]: 47%
- Total Cell Count [3]: 104
- Population Apoptotic (%) [4]: 25%
- Population Fragmented Nuclei (%) [4]: 32%
- Population Healthy Nuclei (%) [4]: 47%
- Population Hoechst High Intensity Objects (%) [4]: 6%
- Population Membrane Permeable-Phenotype (%) [4]: 12%
- Population Mitochondria Different-Phenotype (%) [4]: 3%
- Population Mitotic Cells (%) [4]: 75%
- Population Normal (%) [4]: 93%
- Population Pyknosed Nuclei (%) [4]: 20%
- Population Tubulin-Different-Phenotype (%) [4]: 59%
- Total Cell Count [4]: 129
- Population Apoptotic (%) [5]: 50%
- Population Fragmented Nuclei (%) [5]: 13%
- Population Healthy Nuclei (%) [5]: 77%
- Population Hoechst High Intensity Objects (%) [5]: 2%
- Population Membrane Permeable-Phenotype (%) [5]: 0%
- Population Mitochondria Different-Phenotype (%) [5]: 2%
- Population Mitotic Cells (%) [5]: 50%
- Population Normal (%) [5]: 97%
- Population Pyknosed Nuclei (%) [5]: 9%
- Population Tubulin-Different-Phenotype (%) [5]: 30%
- Total Cell Count [5]: 177
- Population Apoptotic (%) [6]: 75%
- Population Fragmented Nuclei (%) [6]: 30%
- Population Healthy Nuclei (%) [6]: 48%
- Population Hoechst High Intensity Objects (%) [6]: 3%
- Population Membrane Permeable-Phenotype (%) [6]: 4%
- Population Mitochondria Different-Phenotype (%) [6]: 12%
- Population Mitotic Cells (%) [6]: 24%
- Population Normal (%) [6]: 96%
- Population Pyknosed Nuclei (%) [6]: 21%
- Population Tubulin-Different-Phenotype (%) [6]: 54%
- Total Cell Count [6]: 159
- Population Apoptotic (%) [7]: 63%
- Population Fragmented Nuclei (%) [7]: 17%
- Population Healthy Nuclei (%) [7]: 61%
- Population Hoechst High Intensity Objects (%) [7]: 3%
- Population Membrane Permeable-Phenotype (%) [7]: 6%
- Population Mitochondria Different-Phenotype (%) [7]: 9%
- Population Mitotic Cells (%) [7]: 36%
- Population Normal (%) [7]: 96%
- Population Pyknosed Nuclei (%) [7]: 22%
- Population Tubulin-Different-Phenotype (%) [7]: 49%
- Total Cell Count [7]: 104
- Population Apoptotic (%) [8]: 20%
- Population Fragmented Nuclei (%) [8]: 35%
- Population Healthy Nuclei (%) [8]: 40%
- Population Hoechst High Intensity Objects (%) [8]: 6%
- Population Membrane Permeable-Phenotype (%) [8]: 8%
- Population Mitochondria Different-Phenotype (%) [8]: 4%
- Population Mitotic Cells (%) [8]: 79%
- Population Normal (%) [8]: 93%
- Population Pyknosed Nuclei (%) [8]: 24%
- Population Tubulin-Different-Phenotype (%) [8]: 63%
- Total Cell Count [8]: 125
- Population Apoptotic (%) [9]: 72%
- Population Fragmented Nuclei (%) [9]: 16%
- Population Healthy Nuclei (%) [9]: 70%
- Population Hoechst High Intensity Objects (%) [9]: 2%
- Population Membrane Permeable-Phenotype (%) [9]: 0%
- Population Mitochondria Different-Phenotype (%) [9]: 1%
- Population Mitotic Cells (%) [9]: 27%
- Population Normal (%) [9]: 97%
- Population Pyknosed Nuclei (%) [9]: 12%
- Population Tubulin-Different-Phenotype (%) [9]: 35%
- Total Cell Count [9]: 182
- Population Apoptotic (%) [10]: 47%
- Population Fragmented Nuclei (%) [10]: 39%
- Population Healthy Nuclei (%) [10]: 48%
- Population Hoechst High Intensity Objects (%) [10]: 7%
- Population Membrane Permeable-Phenotype (%) [10]: 5%
- Population Mitochondria Different-Phenotype (%) [10]: 12%
- Population Mitotic Cells (%) [10]: 52%
- Population Normal (%) [10]: 92%
- Population Tubulin-Different-Phenotype (%) [10]: 55%
- Total Cell Count [10]: 170
- Population Apoptotic (%) [11]: 57%
- Population Fragmented Nuclei (%) [11]: 24%
- Population Healthy Nuclei (%) [11]: 55%
- Population Hoechst High Intensity Objects (%) [11]: 3%
- Population Membrane Permeable-Phenotype (%) [11]: 1%
- Population Mitochondria Different-Phenotype (%) [11]: 13%
- Population Mitotic Cells (%) [11]: 42%
- Population Normal (%) [11]: 96%
- Population Pyknosed Nuclei (%) [11]: 20%
- Population Tubulin-Different-Phenotype (%) [11]: 50%
- Total Cell Count [11]: 98
- Population Apoptotic (%) [12]: 50%
- Population Fragmented Nuclei (%) [12]: 43%
- Population Healthy Nuclei (%) [12]: 45%
- Population Hoechst High Intensity Objects (%) [12]: 2%
- Population Membrane Permeable-Phenotype (%) [12]: 16%
- Population Mitochondria Different-Phenotype (%) [12]: 8%
- Population Mitotic Cells (%) [12]: 50%
- Population Normal (%) [12]: 97%
- Population Pyknosed Nuclei (%) [12]: 10%
- Population Tubulin-Different-Phenotype (%) [12]: 78%
- Total Cell Count [12]: 136
